ChEMBL document CHEMBL5247578, “Effective synthesis of benzimidazoles-imidazo[1,2-a]pyrazine conjugates: A comparative study of mono-and bis-benzimidazoles for antitumor activity” (Eur J Med Chem, 2019)

Key:
[1] = n-Octanol/phosphate buffer partition coefficient, logP of the compound at pH 7.4 incubated for 85 mins by shake-flask method; type: physicochemical
How it was run: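 Octanol–water partition by shake-flask: n-octanol with 0.15 M phosphate buffer pH 7.4 at 10:1 volumes. Buffer-phase absorbance read before mixing, then shaken 50 min and centrifuged at 2500 rpm for 35 min. Buffer absorbance read again; P = (Ai−Af)/Af × Vw/Vo.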

SK-MEL-5 = assay: Antiproliferative activity against human SK-MEL-5 cells assessed as cell growth inhibition at 10 uM incubated for 48 hrs by sulforhodamine B assay relative to control; type: functional
How it was run: (§1)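 NCI-60 single-dose screen at 10^-5 M. Cells grown in RPMI 1640 with 5% FBS and 2 mM L-glutamine, plated at 5,000–40,000 cells/well, and preincubated 24 h. Drug (DMSO stock) added and incubated 48 h at 37 °C, 5% CO2. Adherent cells fixed with cold TCA, stained with 0.4% SRB in 1% acetic acid, dye solubilized in 10 mM trizma base, A515 read. Percent growth taken against time-zero and untreated control.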

Hs-578T = assay: Antiproliferative activity against human Hs-578T cells assessed as cell growth inhibition at 10 uM incubated for 48 hrs by sulforhodamine B assay relative to control; type: functional; how it was run: as §1
ACHN = assay: Antiproliferative activity against human ACHN cells assessed as cell growth inhibition at 10 uM incubated for 48 hrs by sulforhodamine B assay relative to control; type: functional
How it was run: (§2)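 Single-dose NCI-60 prescreen at 10^-5 M. Cells in RPMI 1640 with 5% FBS and 2 mM L-glutamine, seeded 5,000–40,000 cells/well with 24 h preincubation, then drug exposure for 48 h at 37 °C under 5% CO2. Growth read by SRB staining of TCA-fixed cells at 515 nm against time-zero and untreated controls. Negative growth values denote cell kill.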

MOLT-4 = assay: Antiproliferative activity against human MOLT-4 cells assessed as cell growth inhibition at 10 uM incubated for 48 hrs by sulforhodamine B assay relative to control; type: functional; how it was run: as §1
HL-60 = assay: Antiproliferative activity against human HL-60 cells assessed as cell growth inhibition at 10 uM incubated for 48 hrs by sulforhodamine B assay relative to control; type: functional
How it was run: (§3)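 NCI-60 one-dose prescreen at 10^-5 M. Cells grown in RPMI 1640 with 5% FBS and 2 mM glutamine, preincubated 24 h, then exposed 48 h at 37 °C. Adherent lines TCA-fixed, SRB-stained, A515 read. Growth percent relative to time-zero and control; negative values mean cell kill.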

MDA-MB-468 = assay: Antiproliferative activity against human MDA-MB-468 cells assessed as cell growth inhibition at 10 uM incubated for 48 hrs by sulforhodamine B assay relative to control; type: functional; how it was run: as §1
SK-MEL-2 = assay: Antiproliferative activity against human SK-MEL-2 cells assessed as cell growth inhibition at 10 uM incubated for 48 hrs by sulforhodamine B assay relative to control; type: functional; how it was run: as §1
NCI-H23 = assay: Antiproliferative activity against human NCI-H23 cells assessed as cell growth inhibition at 10 uM incubated for 48 hrs by sulforhodamine B assay relative to control; type: functional; how it was run: as §1
NCI-H522 = assay: Antiproliferative activity against human NCI-H522 cells assessed as cell growth inhibition at 10 uM incubated for 48 hrs by sulforhodamine B assay relative to control; type: functional; how it was run: as §1
KM12 = assay: Antiproliferative activity against human KM12 cells assessed as cell growth inhibition at 10 uM incubated for 48 hrs by sulforhodamine B assay relative to control; type: functional; how it was run: as §1
HCT-116 = assay: Antiproliferative activity against human HCT-116 cells assessed as cell growth inhibition at 10 uM incubated for 48 hrs by sulforhodamine B assay relative to control; type: functional; how it was run: as §3
NCI-H226 = assay: Antiproliferative activity against human NCI-H226 cells assessed as cell growth inhibition at 10 uM incubated for 48 hrs by sulforhodamine B assay relative to control; type: functional; how it was run: as §1
A549 = assay: Antiproliferative activity against human A549 cells assessed as cell growth inhibition at 10 uM incubated for 48 hrs by sulforhodamine B assay relative to control; type: functional; how it was run: as §2
LOX IMVI = assay: Antiproliferative activity against human LOX IMVI cells assessed as cell growth inhibition at 10 uM incubated for 48 hrs by sulforhodamine B assay relative to control; type: functional; how it was run: as §1
HOP-92 = assay: Antiproliferative activity against human HOP-92 cells assessed as cell growth inhibition at 10 uM incubated for 48 hrs by sulforhodamine B assay relative to control; type: functional; how it was run: as §3
HCC 2998 = assay: Antiproliferative activity against human HCC 2998 cells assessed as cell growth inhibition at 10 uM incubated for 48 hrs by sulforhodamine B assay relative to control; type: functional; how it was run: as §3
SR = assay: Antiproliferative activity against human SR cells assessed as cell growth inhibition at 10 uM incubated for 48 hrs by sulforhodamine B assay relative to control; type: functional; how it was run: as §1
UACC-62 = assay: Antiproliferative activity against human UACC-62 cells assessed as cell growth inhibition at 10 uM incubated for 48 hrs by sulforhodamine B assay relative to control; type: functional; how it was run: as §1
T47D = assay: Antiproliferative activity against human T47D cells assessed as cell growth inhibition at 10 uM incubated for 48 hrs by sulforhodamine B assay relative to control; type: functional; how it was run: as §1
TK-10 = assay: Antiproliferative activity against human TK-10 cells assessed as cell growth inhibition at 10 uM incubated for 48 hrs by sulforhodamine B assay relative to control; type: functional; how it was run: as §1
HCT-15 = assay: Antiproliferative activity against human HCT-15 cells assessed as cell growth inhibition at 10 uM incubated for 48 hrs by sulforhodamine B assay relative to control; type: functional; how it was run: as §3
SF-539 = assay: Antiproliferative activity against human SF-539 cells assessed as cell growth inhibition at 10 uM incubated for 48 hrs by sulforhodamine B assay relative to control; type: functional; how it was run: as §1
OVCAR-8 = assay: Antiproliferative activity against human OVCAR-8 cells assessed as cell growth inhibition at 10 uM incubated for 48 hrs by sulforhodamine B assay relative to control; type: functional; how it was run: as §1
PC-3 = assay: Antiproliferative activity against human PC-3 cells assessed as cell growth inhibition at 10 uM incubated for 48 hrs by sulforhodamine B assay relative to control; type: functional; how it was run: as §1
K562 = assay: Antiproliferative activity against human K562 cells assessed as cell growth inhibition at 10 uM incubated for 48 hrs by sulforhodamine B assay relative to control; type: functional; how it was run: as §1
DU-145 = assay: Antiproliferative activity against human DU-145 cells assessed as cell growth inhibition at 10 uM incubated for 48 hrs by sulforhodamine B assay relative to control; type: functional; how it was run: as §3
RPMI-8226 = assay: Antiproliferative activity against human RPMI-8226 cells assessed as cell growth inhibition at 10 uM incubated for 48 hrs by sulforhodamine B assay relative to control; type: functional; how it was run: as §1
U-251 = assay: Antiproliferative activity against human U-251 cells assessed as cell growth inhibition at 10 uM incubated for 48 hrs by sulforhodamine B assay relative to control; type: functional; how it was run: as §1
CCRF-CEM = assay: Antiproliferative activity against human CCRF-CEM cells assessed as cell growth inhibition at 10 uM incubated for 48 hrs by sulforhodamine B assay relative to control; type: functional; how it was run: as §2
MDA-MB-231 = assay: Antiproliferative activity against human MDA-MB-231 cells assessed as cell growth inhibition at 10 uM incubated for 48 hrs by sulforhodamine B assay relative to control; type: functional; how it was run: as §1
UO-31 = assay: Antiproliferative activity against human UO-31 cells assessed as cell growth inhibition at 10 uM incubated for 48 hrs by sulforhodamine B assay relative to control; type: functional; how it was run: as §1
IGROV-1 = assay: Antiproliferative activity against human IGROV-1 cells assessed as cell growth inhibition at 10 uM incubated for 48 hrs by sulforhodamine B assay relative to control; type: functional; how it was run: as §1
SNB-19 = assay: Antiproliferative activity against human SNB-19 cells assessed as cell growth inhibition at 10 uM incubated for 48 hrs by sulforhodamine B assay relative to control; type: functional; how it was run: as §1
A498 = assay: Antiproliferative activity against human A498 cells assessed as cell growth inhibition at 10 uM incubated for 48 hrs by sulforhodamine B assay relative to control; type: functional; how it was run: as §2
HT-29 = assay: Antiproliferative activity against human HT-29 cells assessed as cell growth inhibition at 10 uM incubated for 48 hrs by sulforhodamine B assay relative to control; type: functional; how it was run: as §1
786-0 = assay: Antiproliferative activity against human 786-0 cells assessed as cell growth inhibition at 10 uM incubated for 48 hrs by sulforhodamine B assay relative to control; type: functional; how it was run: as §2
RXF 393 = assay: Antiproliferative activity against human RXF 393 cells assessed as cell growth inhibition at 10 uM incubated for 48 hrs by sulforhodamine B assay relative to control; type: functional; how it was run: as §1
EKVX = assay: Antiproliferative activity against human EKVX cells assessed as cell growth inhibition at 10 uM incubated for 48 hrs by sulforhodamine B assay relative to control; type: functional; how it was run: as §3
MCF7 = assay: Antiproliferative activity against human MCF7 cells assessed as cell growth inhibition at 10 uM incubated for 48 hrs by sulforhodamine B assay relative to control; type: functional; how it was run: as §1
SNB-75 = assay: Antiproliferative activity against human SNB-75 cells assessed as cell growth inhibition at 10 uM incubated for 48 hrs by sulforhodamine B assay relative to control; type: functional; how it was run: as §1
SN12C = assay: Antiproliferative activity against human SN12C cells assessed as cell growth inhibition at 10 uM incubated for 48 hrs by sulforhodamine B assay relative to control; type: functional; how it was run: as §1
SF-268 = assay: Antiproliferative activity against human SF-268 cells assessed as cell growth inhibition at 10 uM incubated for 48 hrs by sulforhodamine B assay relative to control; type: functional; how it was run: as §1
NCI-H322M = assay: Antiproliferative activity against human NCI-H322M cells assessed as cell growth inhibition at 10 uM incubated for 48 hrs by sulforhodamine B assay relative to control; type: functional; how it was run: as §1
NCI-H460 = assay: Antiproliferative activity against human NCI-H460 cells assessed as cell growth inhibition at 10 uM incubated for 48 hrs by sulforhodamine B assay relative to control; type: functional; how it was run: as §1

| SMILES | logD at 1.417 h [1] | inhibition at 10 µM (SK-MEL-5) [%] | inhibition at 10 µM (ACHN) [%] | inhibition at 10 µM (MOLT-4) [%] | inhibition at 10 µM (HL-60) [%] | inhibition at 10 µM (NCI-H522) [%] | inhibition at 10 µM (KM12) [%] | inhibition at 10 µM (HCT-116) [%] | inhibition at 10 µM (NCI-H226) [%] | inhibition at 10 µM (A549) [%] | inhibition at 10 µM (LOX IMVI) [%] | inhibition at 10 µM (HOP-92) [%] | inhibition at 10 µM (SR) [%] | inhibition at 10 µM (UACC-62) [%] | inhibition at 10 µM (T47D) [%] | inhibition at 10 µM (HCT-15) [%] | inhibition at 10 µM (OVCAR-8) [%] | inhibition at 10 µM (PC-3) [%] | inhibition at 10 µM (K562) [%] | inhibition at 10 µM (RPMI-8226) [%] | other results |
| --- | --- | --- | --- | --- | --- | --- | --- | --- | --- | --- | --- | --- | --- | --- | --- | --- | --- | --- | --- | --- | --- |
| c1cn2cc(-c3ccsc3)nc(-c3ccc4ncn(C5CCCCC5)c4c3)c2n1 | 1.81 | 25 | 5.76 | 30 | 18.4 | 10.2 | 15.4 | 13.3 | 6.34 | 3.97 | 4.9 | 27.8 | 14.3 | 18.4 | 63.7 | 1.37 | 12.1 | 19.9 | 22 | 37.9 | inhibition at 10 µM (Hs-578T): 5.56%; inhibition at 10 µM (MDA-MB-468): 21.8%; inhibition at 10 µM (SK-MEL-2): 3.68%; inhibition at 10 µM (NCI-H23): 10%; inhibition at 10 µM (HCC 2998): 2.18%; inhibition at 10 µM (TK-10): 3.37%; inhibition at 10 µM (SF-539): 6.29%; inhibition at 10 µM (DU-145): 1.36%; inhibition at 10 µM (U-251): 6.09%; inhibition at 10 µM (CCRF-CEM): 29.2%; inhibition at 10 µM (MDA-MB-231): 1.35%; inhibition at 10 µM (UO-31): 23.1%; inhibition at 10 µM (IGROV-1): 1.51%; inhibition at 10 µM (SNB-19): 0.39%; inhibition at 10 µM (A498): 20.1%; inhibition at 10 µM (HT-29): 5.68%; inhibition at 10 µM (786-0): 6.35%; inhibition at 10 µM (RXF 393): 8.63% |
| FC(F)(F)c1cccc(-c2cn3ccnc3c(-c3ccc4ncn(C5CCCCC5)c4c3)n2)c1 | 1.72 | 4.32 | 0.3 | 32.9 | 1.06 | 10.7 | 1.25 | 17.6 | 1.55 | 5.15 | 3.45 | 8.38 | 15.6 | 4.33 | 52.1 | 0.36 | 10.1 | 36.5 | 21.5 | 32.1 | inhibition at 10 µM (EKVX): 4.79%; inhibition at 10 µM (MCF7): 19.9%; inhibition at 10 µM (SNB-75): 4.58%; inhibition at 10 µM (SN12C): 8.3%; inhibition at 10 µM (SF-268): 3.3%; inhibition at 10 µM (U-251): 5.93%; inhibition at 10 µM (CCRF-CEM): 27.3%; inhibition at 10 µM (MDA-MB-231): 21.8%; inhibition at 10 µM (UO-31): 22.5%; inhibition at 10 µM (NCI-H322M): 5.83%; inhibition at 10 µM (SNB-19): 2.24%; inhibition at 10 µM (NCI-H460): 4.38%; inhibition at 10 µM (HT-29): 6.41% |
